Measurements from publication PMC11327602 (Heliyon, 2024).
“And” between values parts separate entries of the source, which are not always exact repeats. Equal values may be shown once. Read-outs that look alike come from different tables or passages of the source.

Key:
[1] = Superoxide anion scavenging assay; conditions: for IC50: read-out: superoxide anion scavenging IC50
[2] = DPPH free radical scavenging activity; conditions: for IC50: read-out: DPPH scavenging IC50
[3] = biological target: Bacillus Pasteurii urease (Sporosarcina pasteurii, UniProt P41020); assay: Urease inhibition assay; assay type: biochemical; conditions: 3 experiments
Sequence of Bacillus Pasteurii urease (P41020 whole entry): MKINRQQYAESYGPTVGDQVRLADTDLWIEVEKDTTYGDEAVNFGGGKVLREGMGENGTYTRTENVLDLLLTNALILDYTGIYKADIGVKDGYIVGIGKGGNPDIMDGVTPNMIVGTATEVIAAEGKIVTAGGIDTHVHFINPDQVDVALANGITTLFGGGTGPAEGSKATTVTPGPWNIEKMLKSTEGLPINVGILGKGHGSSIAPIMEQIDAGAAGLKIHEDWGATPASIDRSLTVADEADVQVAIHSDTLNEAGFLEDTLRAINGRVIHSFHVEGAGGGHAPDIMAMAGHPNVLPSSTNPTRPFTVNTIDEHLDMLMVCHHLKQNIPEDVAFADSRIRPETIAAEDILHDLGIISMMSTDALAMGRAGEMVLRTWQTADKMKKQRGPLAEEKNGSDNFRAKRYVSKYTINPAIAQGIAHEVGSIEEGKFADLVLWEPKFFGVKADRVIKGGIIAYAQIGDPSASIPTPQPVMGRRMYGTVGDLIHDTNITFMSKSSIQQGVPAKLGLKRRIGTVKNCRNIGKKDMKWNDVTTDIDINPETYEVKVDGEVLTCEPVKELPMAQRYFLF
Sequence of Bacillus Pasteurii urease (P41021 whole entry partner): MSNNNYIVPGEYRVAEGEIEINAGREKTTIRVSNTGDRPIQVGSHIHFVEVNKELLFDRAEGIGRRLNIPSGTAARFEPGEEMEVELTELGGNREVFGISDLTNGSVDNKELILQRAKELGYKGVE
Sequence of Bacillus Pasteurii urease (P41022 whole entry partner): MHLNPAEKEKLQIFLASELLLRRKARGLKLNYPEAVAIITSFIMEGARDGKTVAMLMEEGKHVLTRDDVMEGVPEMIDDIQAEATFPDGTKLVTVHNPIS

jack bean urease = jack bean urease (Canavalia ensiformis, UniProt P07374); assay: Urease inhibition assay; assay type: biochemical; conditions: for IC50: 3 experiments
Sequence of jack bean urease (P07374 whole entry, looked up): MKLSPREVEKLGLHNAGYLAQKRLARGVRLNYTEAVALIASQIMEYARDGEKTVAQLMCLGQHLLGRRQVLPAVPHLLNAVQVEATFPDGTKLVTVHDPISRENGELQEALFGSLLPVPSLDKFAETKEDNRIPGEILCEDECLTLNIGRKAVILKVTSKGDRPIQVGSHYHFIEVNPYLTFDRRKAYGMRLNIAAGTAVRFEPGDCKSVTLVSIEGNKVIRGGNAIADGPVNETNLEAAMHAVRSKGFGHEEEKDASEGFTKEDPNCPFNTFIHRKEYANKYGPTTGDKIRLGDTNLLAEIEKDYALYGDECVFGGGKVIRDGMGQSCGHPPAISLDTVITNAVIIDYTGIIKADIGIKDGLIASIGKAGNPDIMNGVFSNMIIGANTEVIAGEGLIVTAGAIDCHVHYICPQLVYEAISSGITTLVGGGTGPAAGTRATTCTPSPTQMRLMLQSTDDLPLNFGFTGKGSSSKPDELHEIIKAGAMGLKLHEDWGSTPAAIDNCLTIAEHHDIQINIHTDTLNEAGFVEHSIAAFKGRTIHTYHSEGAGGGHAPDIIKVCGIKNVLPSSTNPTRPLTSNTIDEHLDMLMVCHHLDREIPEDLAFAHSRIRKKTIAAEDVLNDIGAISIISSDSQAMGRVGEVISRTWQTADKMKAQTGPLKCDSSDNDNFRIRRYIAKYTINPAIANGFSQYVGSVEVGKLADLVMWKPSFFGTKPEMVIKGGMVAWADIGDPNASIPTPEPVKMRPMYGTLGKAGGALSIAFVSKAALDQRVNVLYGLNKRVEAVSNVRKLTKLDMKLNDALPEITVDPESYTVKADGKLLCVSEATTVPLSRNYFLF

α-Glucosidase = α-Glucosidase (Saccharomyces cerevisiae, UniProt P53341); assay: α-Glucosidase inhibition assay; assay type: biochemical
Sequence of α-Glucosidase (P53341 whole entry): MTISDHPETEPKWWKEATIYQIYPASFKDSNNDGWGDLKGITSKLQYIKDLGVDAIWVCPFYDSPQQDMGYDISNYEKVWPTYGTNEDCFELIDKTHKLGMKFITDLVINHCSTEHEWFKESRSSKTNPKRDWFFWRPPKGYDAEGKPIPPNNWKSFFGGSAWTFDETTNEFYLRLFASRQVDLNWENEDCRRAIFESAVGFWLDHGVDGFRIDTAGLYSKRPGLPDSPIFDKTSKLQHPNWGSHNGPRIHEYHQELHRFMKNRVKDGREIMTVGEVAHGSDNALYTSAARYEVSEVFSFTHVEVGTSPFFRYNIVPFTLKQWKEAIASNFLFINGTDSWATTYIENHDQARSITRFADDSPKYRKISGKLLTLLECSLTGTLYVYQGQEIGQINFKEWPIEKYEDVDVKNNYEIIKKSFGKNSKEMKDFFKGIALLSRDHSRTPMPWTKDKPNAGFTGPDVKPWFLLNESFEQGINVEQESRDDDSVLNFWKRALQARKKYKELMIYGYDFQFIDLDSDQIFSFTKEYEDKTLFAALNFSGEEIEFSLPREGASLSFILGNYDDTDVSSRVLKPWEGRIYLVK
Outline: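 Test compound (200–800 μg/mL) pre-incubated 5 min at 37 °C with 2 % w/v starch (sucrose) solution in 0.2 M Tris buffer, pH 8.0. 5 mM p-nitrophenyl-α-D-glucopyranoside added intermittently, then α-glucosidase (1 U/mL), 40 min at 35 °C. Stopped with […]; absorbance read at 405 nm. % inhibition = (control − sample)/control × 100; samples above 50 % taken to IC50.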

ABTS method = conditions: for IC50: read-out: ABTS scavenging IC50
[4] = Enzyme (SEM ±) B.P Urease, IC50, mean ± SEM
[5] = Enzyme (SEM ±) J.B Urease, IC50, mean ± SEM

IC50 [1] | IC50 [2] | IC50 [3, 4] | Types of inhibition (urease) (jack bean urease) | IC50 (jack bean urease; [5]) | Type of Inhibition (α-glucosidase and α-amylase) (α-Glucosidase) | IC50 (ABTS method) | SMILES | superoxide anion % scavenging ([1]; 25 μM) | superoxide anion % scavenging ([1]; 50 μM) | superoxide anion % scavenging ([1]; 75 μM) | superoxide anion % scavenging ([1]; 100 μM) | DPPH % Scavenging ([2]; 50 μM) | DPPH % Scavenging ([2]; 75 μM) | DPPH % Scavenging ([2]; 100 μM) | DPPH % Scavenging ([2]; 25 μM) | ABTS % Scavenging (ABTS method; 10 μM) | ABTS % Scavenging (ABTS method; 20 μM) | ABTS % Scavenging (ABTS method; 30 μM) | ABTS % Scavenging (ABTS method; 40 μM) | ABTS % Scavenging (ABTS method; 50 μM) | further results
33.4 µM and 35.4 µM and 39.1 µM and 38 µM | 30.4 µM and 42.2 µM and 45.1 µM and 35 µM | – | – | – | – | – | O=C1O[C@H]([C@@H](O)CO)C(O)=C1O [Ascorbic acid, reference compound] | 39 ± 0.09% and 49 ± 0.05% and 35 ± 0.33% and 25 ± 0.03% | 55 ± 0.05% and 53 ± 0.03% and 57 ± 0.13% and 60 ± 0.07% | 77 ± 0.12% and 75 ± 0.15% and 86 ± 0.53% and 67 ± 0.11% | 90 ± 0.02% and 93 ± 0.01% and 99 ± 0.11% and 82 ± 0.01% | 70.3 ± 0.01% and 68.2 ± 0.17% and 58.1 ± 0.05% and 69.3 ± 0.41% | 85.3 ± 0.01% and 88.1 ± 0.02% and 79.1 ± 0.12% and 95.3 ± 0.01% | 97.2 ± 0.2% and 94.2 ± 0.5% and 84.2 ± 0.18% and 105.2 ± 0.2% | – | – | – | – | – | – | –
42 ± 0.15 µM | 40.01 ± 0.01 µM | 29.05 ± 0.01 µM | Competitive | 26.15 ± 0.02 µM | Competitive | 37.01 ± 0.04 µM | Cc1ccc(S(=O)(=O)N(Cc2ccccc2)c2nccs2)cc1 [Compound 19, N-Benzyl-4-methyl-N-(thiazol-2-yl)benzenesulfonamide] | 32 ± 0.07% | 59 ± 0.25% | 80 ± 0.11% | 88 ± 0.01% | 65.8 ± 0.03% | 89.6 ± 0.11% | 95.1 ± 0.41% | 39.1 ± 0.2% | 18.01 ± 0.09% | 37.05 ± 0.04% | 41.09 ± 0.01% | 69.02 ± 0.03% | 89.03 ± 0.91% | –
40 ± 0.06 µM | 43.5 ± 0.03 µM | 22.1 ± 0.35 µM | Competitive | 20.6 ± 0.41 µM | Non-competitive | 38.01 ± 0.06 µM | COc1ccc(S(=O)(=O)N(Cc2ccccc2)c2nccs2)cc1 [Compound 20, N-Benzyl-4-methoxy-N-(thiazol-2-yl)benzenesulfonamide] | 31 ± 0.02% | 54 ± 0.12% | 79 ± 0.22% | 85 ± 0.25% | 49.2 ± 0.01% | 56.3 ± 0.83% | 80.2 ± 0.01% | 35.2 ± 0.1% | 15.04 ± 0.2% | 22.02 ± 0.05% | 45.08 ± 0.06% | 61.01 ± 0.03% | 82.03 ± 0.07% | –
45 ± 0.03 µM | ~45.2 µM and 45.2 µM | 27 ± 0.48 µM | Non-competitive | 23.06 ± 0.11 µM | Competitive | ~33 µM and 33 µM | O=S(=O)(c1ccc(Br)cc1)N(Cc1ccccc1)c1nccs1 [Compound 21, N-benzyl-4-bromo-N-(thiazol-2-yl)benzenesulfonamide] | 33 ± 0.3% | 57 ± 0.13% | 82 ± 0.01% | 86 ± 0.11% | 63.5 ± 0.11% | 90.5 ± 0.16% | 99.1 ± 0.32% | 35.1 ± 0.05% | 15.1 ± 0.05% | 30.5 ± 0.04% | 46.03 ± 0.11% | 72.05 ± 0.15% | 90.03 ± 0.51% | –
40 ± 0.06 µM | 57.2 ± 0.07 µM | 18.7 ± 0.23 µM | Competitive | 15.31 ± 0.09 µM | Non-competitive | 40.01 ± 0.01 µM | O=S(=O)(c1ccccc1)N(Cc1ccccc1)c1nccs1 [Compound 22, N-Benzyl-N-(thiazol-2-yl)benzenesulfonamide] | 35 ± 0.02% | 57 ± 0.15% | 80 ± 0.25% | 87 ± 0.15% | 50.1 ± 0.11% | 66.1 ± 0.23% | 79.5 ± 0.05% | 31.4 ± 0.08% | 12.04 ± 0.01% | 27.2 ± 0.5% | 47.03 ± 0.06% | 66.11 ± 0.31% | 86.13 ± 0.12% | –
47 ± 0.11 µM | 49.15 ± 0.05 µM | 28.02 ± 0.07 µM | Non-competitive | 25.1 ± 0.28 µM | Non-competitive | 30.01 ± 0.11 µM | O=S(=O)(c1ccc(Cl)cc1)N(Cc1ccccc1)c1nccs1 [Compound 23, N-benzyl-4-chloro-N-(thiazol-2-yl)benzenesulfonamide] | 39 ± 0.3% | 60 ± 0.56% | 89 ± 0.07% | 103 ± 0.19% | 57.3 ± 0.01% | 70.5 ± 0.16% | 93.05 ± 0.32% | 32.6 ± 0.21% | 19.5 ± 0.05% | 39.5 ± 0.24% | 55.13 ± 0.13% | 76.01 ± 0.5% | 93.03 ± 0.31% | –
– | 47.1 ± 0.08 µM | 53.32 ± 0.21 µM | Non-competitive | 48.1 ± 1.19 µM | Non-competitive | 29.01 ± 0.14 µM | O=[N+]([O-])c1ccc(S(=O)(=O)N(Cc2ccccc2)c2nccs2)cc1 [Compound 25, N-benzyl-4-nitro-N-(thiazol-2-yl)benzenesulfonamide] | – | – | – | – | 57.8 ± 0.11% | 71.6 ± 0.03% | 85.1 ± 0.41% | 35.2 ± 0.2% | 09.01 ± 0.09% | 28.05 ± 0.04% | 43.09 ± 0.01% | 70.02 ± 0.03% | 81.03 ± 0.91% | inhibition against both enzymes (J.B. and B.P urease), in words (jack bean urease): weak inhibition
– | – | – | – | – | – | – | NC(N)=S [Thiourea, reference compound] | – | – | – | – | – | – | – | – | – | – | – | – | – | IC50 ([3]; read-out: Enzyme (SEM ±) B.P Urease, IC50, mean ± SEM): 14.08 ± 0.05 µM; IC50 (jack bean urease; read-out: Enzyme (SEM ±) J.B Urease, IC50, mean ± SEM): 10.12 ± 0.08 µM
– | – | – | – | – | – | 16.4 µM and 19.4 µM and 17.5 µM and 20.3 µM | Cc1c(C)c2c(c(C)c1O)CCC(C)(C(=O)O)O2 (stereo not shown) [Trolox, reference compound] | – | – | – | – | – | – | – | – | 36.08 ± 0.1% and 26.05 ± 0.03% and 35.01 ± 0.3% and 18.08 ± 0.1% | 58.02 ± 0.62% and 55.02 ± 0.12% and 65.2 ± 0.1% and 40.02 ± 0.62% | 67.03 ± 0.02% and 70.03 ± 0.01% and 77.31 ± 0.07% and 55.03 ± 0.02% | 85.01 ± 0.06% and 82.01 ± 0.05% and 89.01 ± 0.5% and 84.01 ± 0.06% | 105.02 ± 0.02% and 109.2 ± 0.22% and 105.12 ± 0.21% and 93.02 ± 0.02% | –
